≈ marks a conversion by molar mass, not a printed value.
Key:
Format in all cases: physicochemical
[1] = Saturated solubility of compound in glycerin
[2] = Saturated solubility of compound in water
How it was run: (§1)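 Saturated solubility in the named medium (water or buffer at the stated pH), reported in mg ml−1. Levels below the detection limit are reported as BLOQ.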

[3] = Saturated solubility of compound in buffer at pH 3.5; how it was run: as §1
[4] = Saturated solubility of compound in transcutol p
[5] = Saturated solubility of compound in buffer at pH 5.5; how it was run: as §1
[6] = Saturated solubility of compound in propylene glycol
[7] = Saturated solubility of compound in buffer at pH 4.5; how it was run: as §1
[8] = Saturated solubility of compound in dimethyl isosorbide
[9] = Saturated solubility of compound in ethanol
[10] = Saturated solubility of compound in phenoxy ethanol
[11] = Saturated solubility of compound in benzyl alcohol
[12] = Saturated solubility of compound in oleyl-alcohol
[13] = Saturated solubility of compound in buffer at pH 7; how it was run: as §1
[14] = Saturated solubility of compound in isopropanol
[15] = Saturated solubility of compound in crodamol-GTC
[16] = Saturated solubility of compound in isopropyl myristate
[17] = Solubility of compound at pH 7.4; details: buffer

solubility thermodynamic [1] | solubility ([2]; water, read-out: solubility) | solubility [3] | solubility thermodynamic [4] | solubility thermodynamic [5] | solubility thermodynamic [6] | solubility [7] | solubility ([8]; BLD = below limit of detection) | solubility thermodynamic [9] | solubility thermodynamic [10] | solubility [11] | solubility ([2]; buffer, BLD = below limit of detection) | solubility thermodynamic [12] | solubility thermodynamic [13] | solubility thermodynamic [14] | solubility thermodynamic [15] | solubility thermodynamic [16] | solubility [8] | solubility [17] | Compound
13100 µg/mL | 1200 µg/mL | 1300 µg/mL | 1300 µg/mL | 200 µg/mL | 4700 µg/mL | 400 µg/mL | Bld | 700 µg/mL | 10700 µg/mL | 2000 µg/mL |  |  |  |  |  |  |  |  | CS(=O)(=O)O.Cc1nc(N(C)C(=O)Cc2ccc(-c3ccccn3)cc2)sc1S(N)(=O)=O [PRITELIVIR MESYLATE]
500 µg/mL (≈ 1240 µM) |  | 100 µg/mL (≈ 248 µM) | 44800 µg/mL (≈ 111000 µM) | 100 µg/mL (≈ 248 µM) | 28400 µg/mL (≈ 70600 µM) | 100 µg/mL (≈ 248 µM) |  | 300 µg/mL (≈ 745 µM) | 2200 µg/mL (≈ 5470 µM) | 2200 µg/mL (≈ 5470 µM) | Bld | 100 µg/mL (≈ 248 µM) | 100 µg/mL (≈ 248 µM) | 400 µg/mL (≈ 994 µM) | 200 µg/mL (≈ 497 µM) | 100 µg/mL (≈ 248 µM) | 82300 µg/mL (≈ 204000 µM) | 11.5 µg/mL (≈ 28.6 µM) | Cc1nc(N(C)C(=O)Cc2ccc(-c3ccccn3)cc2)sc1S(N)(=O)=O [PRITELIVIR]
